In brackets after ≈: the same amount, converted by molar mass.
Experiments:
Candida albicans [1] = assay: Antifungal activity against Candida albicans CAI4 expressing delta-cph1/delta-efg1 (EFG1) gene assessed as growth inhibition at 16 ug/ml by CLSI M27-A3 method; format: functional; conditions: read-out: GI
Procedure, shortened: (§1)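 CLSI M27-A3 broth microdilution in RPMI, read after 48 h. Strains pre-grown 18 h in YEPD at 30°C. Final inoculum 0.5×10^2–2.5×10^3 cells/ml. Two-fold dilutions in RPMI came from a 1600 µg/ml stock in water with 9% DMSO; final DMSO was 0.09%. OD405 read, % inhibition = 100 − (CTW−SCW)/(GCW−SCW). Triplicate on three occasions, mean±SD.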

Candida albicans [2] = assay: Antifungal activity against Candida albicans CAI4 expressing delta-efg1 gene assessed as growth inhibition at 16 ug/ml by CLSI M27-A3 method; format: functional; conditions: read-out: GI
Procedure, shortened: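 CLSI M27-A3 broth microdilution in RPMI. Final inoculum 0.5×10^2 to 2.5×10^3 cells/ml. Seven two-fold concentrations from 0.25 to 16 µg/ml, with DMSO held at 0.09% (v/v) in all wells. Compound-free growth controls and sterility controls are run for each strain. […] Triplicate on three occasions.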

Candida albicans [3] = assay: Antifungal activity against Candida albicans CAI4 expressing delta-efg1 gene assessed as growth inhibition at 0.25 ug/ml by CLSI M27-A3 method; format: functional; conditions: read-out: GI; procedure, shortened: as §1
Candida albicans [4] = assay: Antifungal activity against Candida albicans 90028 assessed as growth inhibition at by CLSI M27-A3 method; format: functional
Candida albicans [5] = assay: Inhibition of cell adhesion of compound pre-treated Candida albicans 90028 to human Caco2 cells assessed as cell adhesion level at 16 ug/ml pre-incubated for 18 hrs by colony counting method (reference value: 1.58 +/- 0.67%); format: functional, Caco-2; design: scale not given: the % may be the effect or the level left
Candida albicans [6] = assay: Antifungal activity against Candida albicans CAI4 expressing delta-cph1 gene assessed as growth inhibition at 16 ug/ml by CLSI M27-A3 method; format: functional; conditions: read-out: GI; procedure, shortened: as §1
Candida albicans [7] = assay: Antifungal activity against Candida albicans 90028 assessed as growth inhibition at 8 ug/ml by CLSI M27-A3 method; format: functional; conditions: read-out: GI; procedure, shortened: as §1
Candida albicans [8] = assay: Antifungal activity against Candida albicans CAI4 expressing delta-efg1 (EFG1) gene assessed as growth inhibition at by CLSI M27-A3 method; format: functional
Candida albicans [9] = assay: Inhibition of cell adhesion of compound pre-treated Candida albicans CAI4 expressing delta-cph1/delta-efg1 (EFG1) gene to human Caco2 cells assessed as cell adhesion level at 8 ug/ml pre-incubated for 18 hrs by colony counting method (reference value: 1.24 +/- 1.06%); format: functional, Caco-2; design: scale not given: the % may be the effect or the level left
Candida albicans [10] = assay: Antifungal activity against Candida albicans CAI4 expressing delta-cph1/delta-efg1 gene assessed as growth inhibition at 1 ug/ml by CLSI M27-A3 method; format: functional; conditions: read-out: GI; procedure, shortened: as §1
Candida albicans [11] = assay: Inhibition of cell adhesion of compound pre-treated Candida albicans CAI4 expressing delta-cph1 (CPH1) gene to human Caco2 cells assessed as cell adhesion level at 4 ug/ml pre-incubated for 18 hrs by colony counting method (reference value: 5.37 +/- 12.4%); format: functional, Caco-2; design: scale not given: the % may be the effect or the level left
Candida albicans [12] = assay: Antifungal activity against Candida albicans CAI4 expressing delta-cph1 gene assessed as growth inhibition at 2 ug/ml by CLSI M27-A3 method; format: functional; conditions: read-out: GI; procedure, shortened: as §1
Candida albicans [13] = assay: Antifungal activity against Candida albicans CAI4 expressing delta-cph1 gene assessed as growth inhibition at 8 ug/ml by CLSI M27-A3 method; format: functional; conditions: read-out: GI; procedure, shortened: as §1
Candida albicans [14] = assay: Antifungal activity against Candida albicans CAI4 expressing delta-cph1 (CPH1) gene assessed as growth inhibition at by CLSI M27-A3 method; format: functional
Candida albicans [15] = assay: Antifungal activity against Candida albicans CAI4 expressing delta-cph1/delta-efg1 (EFG1) gene assessed as growth inhibition at 4 ug/ml by CLSI M27-A3 method; format: functional; conditions: read-out: GI; procedure, shortened: as §1
Candida albicans [16] = assay: Antifungal activity against Candida albicans CAI4 expressing delta-cph1/delta-efg1 (EFG1) gene assessed as growth inhibition at 2 ug/ml by CLSI M27-A3 method; format: functional; conditions: read-out: GI; procedure, shortened: as §1
Candida albicans [17] = assay: Inhibition of cell adhesion of compound pre-treated Candida albicans CAI4 expressing delta-cph1 gene to human Caco2 cells assessed as cell adhesion level at 8 ug/ml pre-incubated for 18 hrs by colony counting method (reference value: 1.6 +/- 0.65%); format: functional, Caco-2; design: scale not given: the % may be the effect or the level left
Candida albicans [18] = assay: Inhibition of cell adhesion of compound pre-treated Candida albicans CAI4 expressing delta-efg1/delta-cph1 gene to human Caco2 cells assessed as cell adhesion level at 8 ug/ml pre-incubated for 18 hrs by colony counting method (reference value: 1.22 +/- 0.78%); format: functional, Caco-2; design: scale not given: the % may be the effect or the level left
Candida albicans [19] = assay: Antifungal activity against Candida albicans CAI4 expressing delta-cph1 gene assessed as growth inhibition at 0.5 ug/ml by CLSI M27-A3 method; format: functional; conditions: read-out: GI; procedure, shortened: as §1
Candida albicans [20] = assay: Antifungal activity against Candida albicans 90028 assessed as growth inhibition at 4 ug/ml by CLSI M27-A3 method; format: functional; conditions: read-out: GI; procedure, shortened: as §1
Candida albicans [21] = assay: Inhibition of cell adhesion of compound pre-treated Candida albicans CAI4 expressing delta-cph1 (CPH1) gene to human Caco2 cells assessed as cell adhesion level at 2 ug/ml pre-incubated for 18 hrs by colony counting method (reference value: 5.37 +/- 12.4%); format: functional, Caco-2; design: scale not given: the % may be the effect or the level left
Candida albicans [22] = assay: Antifungal activity against Candida albicans 90028 assessed as growth inhibition at 0.25 ug/ml by CLSI M27-A3 method; format: functional; conditions: read-out: GI; procedure, shortened: as §1
Candida albicans [23] = assay: Inhibition of cell adhesion of compound pre-treated Candida albicans CAI4 expressing delta-cph1 (CPH1) gene to human Caco2 cells assessed as cell adhesion level at 16 ug/ml pre-incubated for 18 hrs by colony counting method (reference value: 5.37 +/- 12.4%); format: functional, Caco-2; design: scale not given: the % may be the effect or the level left
Candida albicans [24] = assay: Antifungal activity against Candida albicans CAI4 expressing delta-cph1 gene assessed as growth inhibition at 1 ug/ml by CLSI M27-A3 method; format: functional; conditions: read-out: GI; procedure, shortened: as §1
Candida albicans [25] = assay: Antifungal activity against Candida albicans CAI4 expressing delta-cph1/delta-efg1 (EFG1) gene assessed as growth inhibition at 1 ug/ml by CLSI M27-A3 method; format: functional; conditions: read-out: GI; procedure, shortened: as §1
Candida albicans [26] = assay: Inhibition of cell adhesion of compound pre-treated Candida albicans CAI4 expressing delta-efg1 (EFG1) gene to human Caco2 cells assessed as cell adhesion level at 16 ug/ml pre-incubated for 18 hrs by colony counting method (reference value: 2.6 +/- 2.33%); format: functional, Caco-2; design: scale not given: the % may be the effect or the level left
Candida albicans [27] = assay: Inhibition of cell adhesion of compound pre-treated Candida albicans SC5314 to human Caco2 cells assessed as cell adhesion level at 16 ug/ml pre-incubated for 18 hrs by colony counting method (reference value: 1.1 +/- 1.1%); format: functional, Caco-2; design: scale not given: the % may be the effect or the level left
Candida albicans [28] = assay: Antifungal activity against Candida albicans CAI4 expressing delta-cph1/delta-efg1 (EFG1) gene assessed as growth inhibition at 0.25 ug/ml by CLSI M27-A3 method; format: functional; conditions: read-out: GI; procedure, shortened: as §1
Candida albicans [29] = assay: Antifungal activity against Candida albicans CAI4 expressing delta-cph1/delta-efg1 (EFG1) gene assessed as growth inhibition at 8 ug/ml by CLSI M27-A3 method; format: functional; conditions: read-out: GI; procedure, shortened: as §1
Candida albicans [30] = assay: Antifungal activity against Candida albicans CAI4 expressing delta-cph1/delta-efg1 gene assessed as growth inhibition at 2 ug/ml by CLSI M27-A3 method; format: functional; conditions: read-out: GI; procedure, shortened: as §1
Candida albicans [31] = assay: Antifungal activity against Candida albicans CAI4 expressing delta-cph1 (CPH1) gene assessed as growth inhibition at 4 ug/ml by CLSI M27-A3 method; format: functional; conditions: read-out: GI; procedure, shortened: as §1

Row | MIC90 (Candida albicans [4]) | MIC90 (Candida albicans [8]) | MIC90 (Candida albicans [14]) | Compound | inhibition of growth at 16 µg/mL (Candida albicans [1]) | inhibition of growth at 16 µg/mL (Candida albicans [2]) | inhibition of growth at 0.25 µg/mL (Candida albicans [3]) | Activity (Candida albicans [5]) | inhibition of growth at 16 µg/mL (Candida albicans [6]) | inhibition of growth at 8 µg/mL (Candida albicans [7]) | Activity (Candida albicans [9]) | inhibition of growth at 1 µg/mL (Candida albicans [10]) | Activity (Candida albicans [11]) | inhibition of growth at 2 µg/mL (Candida albicans [12]) | inhibition of growth at 8 µg/mL (Candida albicans [13]) | inhibition of growth at 4 µg/mL (Candida albicans [15]) | inhibition of growth at 2 µg/mL (Candida albicans [16]) | Activity (Candida albicans [17]) | Activity (Candida albicans [18]) | inhibition of growth at 0.5 µg/mL (Candida albicans [19]) | inhibition of growth at 4 µg/mL (Candida albicans [20]) | further results
1 | 16 µg/mL (≈ 41.7 µM) | 16 µg/mL (≈ 41.7 µM) | 16 µg/mL (≈ 41.7 µM) | O=[N+]([O-])c1cc(S(=O)(=O)C(Cl)(Cl)Br)ccc1Cl | 99.8% | 99.6% | 98.4% | 0.68% | 99.6% | 99.5% | 1.26% | 98.8% | 1.39% | 98.9% | 99.3% | 99.5% | 99.3% | 0.35% | 0.38% | 97.4% | 99.4% | Activity (Candida albicans [21]): 2.38%; inhibition of growth at 0.25 µg/mL (Candida albicans [22]): 98.6%; Activity (Candida albicans [23]): 0.48%; inhibition of growth at 1 µg/mL (Candida albicans [24]): 97.8%; inhibition of growth at 1 µg/mL (Candida albicans [25]): 98.9%; Activity (Candida albicans [26]): 0.77%; Activity (Candida albicans [27]): 0.71%; inhibition of growth at 0.25 µg/mL (Candida albicans [28]): 96.5%; inhibition of growth at 8 µg/mL (Candida albicans [29]): 99.8%; inhibition of growth at 2 µg/mL (Candida albicans [30]): 98.8%; inhibition of growth at 4 µg/mL (Candida albicans [31]): 99.7%
2 | 4 µg/mL (≈ 9.45 µM) | 4 µg/mL (≈ 9.45 µM) | 4 µg/mL (≈ 9.45 µM) | NNc1ccc(S(=O)(=O)C(Cl)(Br)Br)cc1[N+](=O)[O-] | 100% | 100% | 70.8% | 1.6% | 100% | 100% | 0.75% | 100% | 0.76% | 100% | 100% | 99.1% | 99.3% | 0.56% | 1.66% | 96.6% | 99.7% | Activity (Candida albicans [21]): 1.86%; inhibition of growth at 0.25 µg/mL (Candida albicans [22]): 17%; Activity (Candida albicans [23]): 0.78%; inhibition of growth at 1 µg/mL (Candida albicans [24]): 99.8%; inhibition of growth at 1 µg/mL (Candida albicans [25]): 98.8%; Activity (Candida albicans [26]): 0.89%; Activity (Candida albicans [27]): 0.8%; inhibition of growth at 0.25 µg/mL (Candida albicans [28]): 72%; inhibition of growth at 8 µg/mL (Candida albicans [29]): 99.4%; inhibition of growth at 2 µg/mL (Candida albicans [30]): 100%; inhibition of growth at 4 µg/mL (Candida albicans [31]): 99.1%

Row | Compound | MIC90 (Candida albicans [4]) | MIC90 (Candida albicans [8]) | MIC90 (Candida albicans [14]) | inhibition of growth at 16 µg/mL (Candida albicans [1]) | inhibition of growth at 16 µg/mL (Candida albicans [2]) | inhibition of growth at 0.25 µg/mL (Candida albicans [3]) | Activity (Candida albicans [5]) | inhibition of growth at 16 µg/mL (Candida albicans [6]) | inhibition of growth at 8 µg/mL (Candida albicans [7]) | Activity (Candida albicans [9]) | inhibition of growth at 1 µg/mL (Candida albicans [10]) | Activity (Candida albicans [11]) | inhibition of growth at 2 µg/mL (Candida albicans [12]) | inhibition of growth at 8 µg/mL (Candida albicans [13]) | inhibition of growth at 4 µg/mL (Candida albicans [15]) | inhibition of growth at 2 µg/mL (Candida albicans [16]) | Activity (Candida albicans [17]) | Activity (Candida albicans [18]) | inhibition of growth at 0.5 µg/mL (Candida albicans [19]) | inhibition of growth at 4 µg/mL (Candida albicans [20]) | further results
3 | O=[N+]([O-])c1cc(S(=O)(=O)C(Cl)Cl)ccc1Cl | 16 µg/mL (≈ 52.5 µM) | 16 µg/mL (≈ 52.5 µM) | 16 µg/mL (≈ 52.5 µM) | 99.4% | 99.5% | 99.1% | 1.19% | 99.6% | 99.3% | 2.24% | 99.1% | 1.28% | 99% | 99.2% | 99.3% | 99.2% | 0.8% | 0.48% | 99.1% | 99.2% | Activity (Candida albicans [21]): 1.43%; inhibition of growth at 0.25 µg/mL (Candida albicans [22]): 99.1%; Activity (Candida albicans [23]): 2.28%; inhibition of growth at 1 µg/mL (Candida albicans [24]): 99.3%; inhibition of growth at 1 µg/mL (Candida albicans [25]): 99%; Activity (Candida albicans [26]): 0.79%; Activity (Candida albicans [27]): 0.68%; inhibition of growth at 0.25 µg/mL (Candida albicans [28]): 98.8%; inhibition of growth at 8 µg/mL (Candida albicans [29]): 99.3%; inhibition of growth at 2 µg/mL (Candida albicans [30]): 99.1%; inhibition of growth at 4 µg/mL (Candida albicans [31]): 98.7%
